Measurements published in ChEMBL document CHEMBL3826882, “Discovery of 1-((2R,4aR,6R,7R,7aR)-2-Isopropoxy-2-oxidodihydro-4H,6H-spiro[furo[3,2-d][1,3,2]dioxaphosphinine-7,2'-oxetan]-6-yl)pyrimidine-2,4(1H,3H)-dione (JNJ-54257099), a 3'-5'-Cyclic Phosphate Ester Prodrug of 2'-Deoxy-2'-Spirooxetane Uridine Triphosphate Useful for HCV Inhibition” (J Med Chem, 2016).

Assays:
Hepatocyte [1] = assay: Prodrug conversion in mouse primary hepatocytes assessed as 2'-deoxy-2'-spirooxetane uridine triphosphate level per million cells at 2 uM after 24 hrs using radiolabelled compound by LC-MS/MS analysis; type: ADME, cell-based
In short: (§1)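 Study A: fresh primary hepatocyte cultures from mouse, rat, dog and human incubated with tritiated prodrug at 2 or 62.5 µM for 4 or 24 h. Triphosphate in cell lysates reported as pmol/million hepatocytes. Duplicate or single measurements.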

Hepatocyte [2] = assay: Drug metabolism in mouse primary hepatocyte supernatant assessed as 1-[(4aR,6R,7R,7aR)-2-hydroxy-2-oxidodihydro-4H-spiro[furo[3,2-d][1,3,2]dioxaphosphinine-7,2'-oxetan]-6-yl]pyrimidine-2,4(1H,3H)-dione formation at 2 to 62.5 uM after 4 to 24 hrs using radiolabelled compound by HPLC analysis; type: ADME, cell-based; conditions: hepatocytes
In short: (§2)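 Fresh primary hepatocyte cultures incubated with tritiated prodrug (5'-[3H]) at 2 and 62.5 µM for 4 and 24 h. Supernatants taken after protein precipitation and profiled by HPLC with radioactivity detection. Cell lysates profiled for metabolites by radio-LC. Cyclic monophosphate also measured by LC/MS/MS.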

[3] = Drug metabolism in dog primary hepatocytes assessed as ((4R,5R,7R,8R)-5-(2,4-dioxo-3,4-dihydropyrimidin-1(2H)-yl)-8-hydroxy-1,6-dioxaspiro[3.4]octan-7-yl)methyl dihydrogen phosphate formation at 2 to 62.5 uM after 4 hrs using radiolabeled compound by LC-MS/MS analysis; type: ADME, cell-based, Canis lupus familiaris, Hepatocyte
In short: (§3)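 Study A: primary cultured hepatocytes (mouse, rat, dog, human) incubated with 2 or 62.5 µM 5'-[3H]-labelled prodrug for 4 and 24 h. Cell lysates were analysed for triphosphate. Supernatants were protein-precipitated and profiled by HPLC with radioactivity detection. Cyclic monophosphate was also assessed by LC/MS/MS.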

[4] = Drug metabolism in dog primary hepatocyte supernatant assessed as 1-((4R,5R,7R,8R)-8-hydroxy-7-(hydroxymethyl)-1,6-dioxaspiro[3.4]octan-5-yl)pyrimidine-2,4(1H,3H)-dione formation at 2 to 62.5 uM after 4 to 24 hrs using radiolabeled compound by HPLC analysis; type: ADME, cell-based, Canis lupus familiaris; conditions: hepatocytes; in short: as §3
Hepatocyte [5] = assay: Drug metabolism in rat primary hepatocyte supernatant assessed as 1-[(4aR,6R,7R,7aR)-2-hydroxy-2-oxidodihydro-4H-spiro[furo[3,2-d][1,3,2]dioxaphosphinine-7,2'-oxetan]-6-yl]pyrimidine-2,4(1H,3H)-dione formation at 2 to 62.5 uM after 4 to 24 hrs using radiolabelled compound by HPLC analysis; type: ADME, cell-based; conditions: hepatocytes; in short: as §2
Hepatocyte [6] = assay: Prodrug conversion in rat primary hepatocytes assessed as 2'-deoxy-2'-spirooxetane uridine triphosphate level per million cells at 62.5 uM after 24 hrs using radiolabelled compound by LC-MS/MS analysis; type: ADME, cell-based; in short: as §1
[7] = Stability in dog primary hepatocyte supernatant assessed as parent compound level at 2 uM after 4 to 24 hrs using radiolabeled compound by HPLC analysis; type: ADME, cell-based, Canis lupus familiaris; conditions: hepatocytes; in short: as §2
Hepatocyte [8] = assay: Prodrug conversion in human primary hepatocytes assessed as 2'-deoxy-2'-spirooxetane uridine triphosphate level per million cells at 62.5 uM after 4 hrs using radiolabelled compound by LC-MS/MS analysis; type: ADME, cell-based; in short: as §1
[9] = Cmax in dog liver at 50 mg/kg, po; type: ADME, organism-based, Canis lupus familiaris; parameters: dose 50 mg/kg, route oral
[10] = Cmax in mouse liver at 50 mg/kg, po; type: ADME, organism-based; parameters: dose 50 mg/kg, route oral
Liver [11] = assay: Half life in rat liver assessed as 2'-deoxy-2'-spirooxetane uridine triphosphate at 50 mg/kg, po; type: ADME, organism-based; conditions: in vivo
In short: (§4)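 Single oral dose of 50 mg/kg in 20% HP-β-cyclodextrin. Prodrug and triphosphate measured in plasma and liver over time (tlast 6–30 h). Half-life, Cmax, tmax and AUC0-last derived; liver/plasma ratio taken from AUC0-last. Prodrug data pooled from two independent studies.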

[12] = Tmax in dog plasma at 50 mg/kg, po; type: ADME, organism-based, Canis lupus familiaris
In short: (§5)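 Single oral dose of 50 mg/kg formulated in 20% HP-β-cyclodextrin. Prodrug and its triphosphate were measured in plasma and liver (ng/mL or ng/g) over time, and Cmax, tmax, AUC, tlast and t1/2 were derived. For some analytes, data from two independent studies are reported.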

Hepatocyte [13] = assay: Prodrug conversion in mouse cryopreserved hepatocytes assessed as 2'-deoxy-2'-spirooxetane uridine triphosphate level per million cells at 10 uM after 8 hrs by LC-MS/MS analysis; type: ADME, cell-based
In short: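 Plated cryopreserved hepatocytes (study B) incubated with 10 µM unlabeled prodrug for 2, 8 or 24 h. Triphosphate measured in cell lysates and expressed as pmol/million hepatocytes. Quantification limit 2 ng/10^6 cells.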

Hepatocyte [14] = assay: Prodrug conversion in human hepatocytes assessed as 2'-deoxy-2'-spirooxetane uridine triphosphate formation in presence of pan-CYP inhibitor 1-ABT by LC-MS/MS analysis; type: ADME, cell-based
[15] = Tmax in mouse liver at 50 mg/kg, po; type: ADME, organism-based; in short: as §5
Liver [16] = assay: AUC (0 to infinity) in rat liver assessed as 2'-deoxy-2'-spirooxetane uridine triphosphate at 50 mg/kg, po; type: ADME, organism-based; parameters: dose 50 mg/kg, time infinity, route oral; conditions: in vivo
In short: (§6)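 Oral dose 50 mg/kg, formulated in 20% HP-β-cyclodextrin. Prodrug and triphosphate were measured in plasma and liver (ng/mL or ng/g). Parameters derived were Cmax, tmax, AUC0-last, AUC0-inf and t1/2. Some prodrug data come from two independent studies.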

[17] = Tmax in dog liver at 50 mg/kg, po; type: ADME, organism-based, Canis lupus familiaris; in short: as §5
Hepatocyte [18] = assay: Drug level in human hepatocytes in presence of pan-CYP inhibitor 1-ABT by LC-MS/MS analysis; type: ADME, cell-based
Hepatitis C virus = assay: Antiviral activity against HCV genotype 3a infected in homozygous cDNA-uPA chimeric SCID mouse bearing humanized hepatocytes assessed as reduction in HCV RNA level in serum administered through oral gavage once daily for 7 days by RT-PCR method; type: functional, organism-based; conditions: Hepacivirus hominis, Hepatocyte
In short: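 Male chimeric SCID cDNA-uPA+/+ mice with human hepatocyte liver (≥70% replacement by blood human albumin) and serum HCV RNA >1.0×10^6 copies/mL the week before dosing. Oral gavage for 7 days in 20% HP-β-CD, 50-200 mg/kg QD or BID. Serum sampled pre-dose on days 1, 2, 3, 5 and 7. Real-time PCR; mean change in log10 copies/mL, day 7 vs day 1 pre-dose.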

Hepatocyte [19] = assay: Drug level in human hepatocytes in presence of CYP3A4 inhibitor ketoconazole by LC-MS/MS analysis; type: ADME, cell-based
[20] = Tmax in rat liver at 50 mg/kg, po; type: ADME, organism-based; in short: as §5
Hepatocyte [21] = assay: Prodrug conversion in human hepatocytes assessed as 2'-deoxy-2'-spirooxetane uridine triphosphate formation in presence of CYP3A4 inhibitor ritonavir by LC-MS/MS analysis; type: ADME, cell-based
Hepatocyte [22] = assay: Drug level in human hepatocytes in presence of CYP3A4 inhibitor ritonavir by LC-MS/MS analysis; type: ADME, cell-based
CYP3A4 = CYP3A4 (Homo sapiens, UniProt P08684); assay: Drug metabolism in baculovirus infected insect cell microsomes expressing human CYP3A4 assessed as CYP3A4-mediated half life at 22.7 uM; type: ADME
Chain of CYP3A4 (P08684 whole entry): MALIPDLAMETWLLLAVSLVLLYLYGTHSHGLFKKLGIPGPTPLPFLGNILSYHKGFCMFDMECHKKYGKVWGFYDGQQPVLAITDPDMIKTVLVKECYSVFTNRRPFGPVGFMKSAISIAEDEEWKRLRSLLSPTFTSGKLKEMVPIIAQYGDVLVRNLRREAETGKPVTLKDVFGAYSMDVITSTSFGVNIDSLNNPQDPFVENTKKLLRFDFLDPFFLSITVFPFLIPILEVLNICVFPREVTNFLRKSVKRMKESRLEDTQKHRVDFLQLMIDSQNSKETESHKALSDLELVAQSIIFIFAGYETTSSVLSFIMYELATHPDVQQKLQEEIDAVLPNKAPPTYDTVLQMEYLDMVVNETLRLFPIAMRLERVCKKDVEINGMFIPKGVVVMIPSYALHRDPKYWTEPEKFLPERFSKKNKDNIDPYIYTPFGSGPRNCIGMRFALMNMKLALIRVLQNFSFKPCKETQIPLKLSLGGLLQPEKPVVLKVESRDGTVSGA
In short: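 Incubation at 22.7 µM with human CYP3A4 supersomes. Intrinsic clearance (µL/min.pmol P450) and half-life (min) were determined.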

[23] = Cmax in dog plasma at 50 mg/kg, po; type: ADME, organism-based, Canis lupus familiaris; parameters: dose 50 mg/kg, route oral
[24] = Half life in mouse liver at 50 mg/kg, po; type: ADME, organism-based; in short: as §4
[25] = Tmax in mouse plasma at 50 mg/kg, po; type: ADME, organism-based; in short: as §5
[26] = AUC (0 to infinity) in rat plasma at 50 mg/kg, po; type: ADME, organism-based; parameters: dose 50 mg/kg, time infinity, route oral; in short: as §6
[27] = Tmax in rat plasma at 50 mg/kg, po; type: ADME, organism-based; in short: as §5

**Q.** Which Drug metabolism (Hepatocyte [1]) does the source give for [3H]C1O[P@](=O)(OC(C)C)O[C@@H]2[C@@H]1O[C@@H](n1ccc(=O)[nH]c1=O)[C@@]21CCO1 (some centres undefined) here?
**A.** 0.049 pmol

**Q.** What about the Drug metabolism (Hepatocyte [2]) of the same molecule?
**A.** metabolite_detected

**Q.** What about the Drug metabolism [3] of the same molecule?
**A.** metabolite_detected

**Q.** What about the Drug metabolism [4] of the same molecule?
**A.** metabolite_detected

**Q.** What about the Drug metabolism (Hepatocyte [5]) of the same molecule?
**A.** metabolite_detected

**Q.** And the Drug metabolism (Hepatocyte [6])?
**A.** 0.39 pmol

**Q.** What about the Stability [7] of the same molecule?
**A.** Stable

**Q.** And the Drug metabolism (Hepatocyte [8])?
**A.** 0.24 pmol

**Q.** For CC(C)O[P@@]1(=O)OC[C@H]2O[C@@H](n3ccc(=O)[nH]c3=O)[C@@]3(CCO3)[C@@H]2O1, which Cmax [9] is on record?
**A.** 5030 ng/g

**Q.** What about the Cmax [10] of the same molecule?
**A.** 701 ng/g

**Q.** What about the t1/2 (Liver [11]) of the same molecule?
**A.** 5.8 h

**Q.** What about the Tmax [12] of the same molecule?
**A.** 1.5 h

**Q.** And the Drug metabolism (Hepatocyte [13])?
**A.** 0.95 pmol

**Q.** What about the Drug metabolism (Hepatocyte [14]) of the same molecule?
**A.** metabolite_notdetected

**Q.** What about the Tmax [15] of the same molecule?
**A.** 1 h

**Q.** And the AUC (Liver [16])?
**A.** 758393 ng·h/g

**Q.** What about the Tmax [17] of the same molecule?
**A.** 1 h

**Q.** What about the Drug uptake (Hepatocyte [18]) of the same molecule?
**A.** Active

**Q.** And the Activity (Hepatitis C virus)?
**A.** Dose-dependent effect

**Q.** What about the Drug uptake (Hepatocyte [19]) of the same molecule?
**A.** Active

**Q.** What about the Tmax [20] of the same molecule?
**A.** 1 h

**Q.** And the Drug metabolism (Hepatocyte [21])?
**A.** metabolite_notdetected

**Q.** What about the Drug uptake (Hepatocyte [22]) of the same molecule?
**A.** Active

**Q.** What about the half-life at 22.7 µM (CYP3A4) of the same molecule?
**A.** 2.18 h

**Q.** And the Cmax [23]?
**A.** 4650 ng/mL

**Q.** What about the half-life [24] of the same molecule?
**A.** 2.1 h

**Q.** And the Tmax [25]?
**A.** 0.5 h

**Q.** What about the AUC(0-inf) [26] of the same molecule?
**A.** 7440 ng·h/mL

**Q.** And the Tmax [27]?
**A.** 0.5 h
